Runt-CBFb FRET: inhibitors of RUNX1 Runt–CBFb binding, primary screen, biochemical, FRET, Cerulean-Runt, Venus-CBFb, uHTS | Runt-related transcription factor 1 (Homo sapiens) + Core-binding factor subunit beta … | Cerulean-Runt/Venus-CBFb FRET ratio 530/480, 1 h | inhibition, % at 20 µM | actives 0.46% (n = 220,000);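 active means inhibition over about 50% at 20 µM in the single-dose screen, limit read from the data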;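 further: 0% = DMSO wells and 100% = excess unlabeled CBFb competitor control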
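System: Cerulean-labeled Runt domain protein | Quantity: 100 nM of each labeled protein | Schedule: 1 h compound exposure, room temperature | Detection: Fluorescence energy transfer, 422 nm excitation, 530/480 nm emission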
proKLK7 act: proKLK7 zymogen activators, primary screen, biochemical, fluorescence intensity; activation, % at 7 µM; actives 0.9% (n = 370,000); Kallikrein-7 (Homo sapiens), P49862; purified proKLK7, EDANS-DABCYL substrate fluorescence; 100% is mature enzyme control, 0% vehicle;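 active means activation above the mean of all tested compounds plus 3 SD, computed per campaign excluding outliers beyond control limits, cut at about 13% in these data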
MEX-5 binding: MEX-5 zinc finger RNA-binding disruptors – biochemical, C. elegans, fluorescence polarization, MLPCN library, primary screen; actives 0.38% (n = 300,000); AID 1832, 2009; MEX-5/FITC-TCR2 RNA binding; active compounds read low; activity score (negative = inhibition of binding), % at 10 µM;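 active means inhibition past about -25% in most replicates, and total fluorescence under double the plate's negative control median, limit read from the data; inconclusive means replicates evenly split on the limit, or fluorescence at least double controls; inactive means too little inhibition in most replicates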;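 further: 0% = DMSO and -100% = 5 µM competing unlabeled TCR2 RNA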
Target sequence (Q9XUB2 whole entry, looked up): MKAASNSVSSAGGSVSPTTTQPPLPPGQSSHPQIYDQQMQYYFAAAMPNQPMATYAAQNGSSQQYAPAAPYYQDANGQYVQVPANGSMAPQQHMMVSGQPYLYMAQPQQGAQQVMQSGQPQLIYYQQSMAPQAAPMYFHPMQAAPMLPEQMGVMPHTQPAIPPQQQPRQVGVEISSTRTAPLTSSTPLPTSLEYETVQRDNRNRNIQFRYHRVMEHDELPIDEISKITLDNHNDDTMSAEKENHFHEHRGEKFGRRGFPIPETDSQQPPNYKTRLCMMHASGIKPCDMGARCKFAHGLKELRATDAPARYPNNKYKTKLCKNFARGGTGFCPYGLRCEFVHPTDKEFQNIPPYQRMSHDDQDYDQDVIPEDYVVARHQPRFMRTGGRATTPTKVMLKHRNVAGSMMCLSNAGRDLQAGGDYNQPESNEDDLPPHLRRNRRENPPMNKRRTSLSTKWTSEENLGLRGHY
RanGTP-Impb inh: inhibitors of RanGTP-importin-beta interaction, primary screen, biochemical, FRET, CFP-Ran, YFP-importin-beta, homogeneous | Ran GTPase (GTP-bound) - importin-beta complex | cell-free CFP-Ran/YFP-importin-beta FRET ratio | inhibition, % (no concentration beside the values) | actives 1.1% (n = 300,000);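 active means more than half of the replicate wells show a fall in the fluorescence ratio signal beyond about 16%, limit read from the data, passing the limit was not always enough; inconclusive means exactly half of the replicate wells pass the set limit; inactive means fewer than half of replicates pass the limit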;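 further: 0% = DMSO wells and 100% = Ran loaded with GDP instead of GTP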
Runt-SMMHC FRET: inhibitors of RUNX1 Runt–CBFb-SMMHC binding, primary screen, biochemical, FRET, Cerulean-Runt, Venus-CBFb-SMMHC, uHTS. inhibition, % at 20 µM. Cerulean-Runt/Venus-CBFb-SMMHC FRET ratio 530/480, 1 h. actives 0.74% (n = 220,000);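 active means mean inhibition across duplicate retests at 20 µM reaching about 50%, limit read from the data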;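 further: 0% = DMSO wells and 100% = wells with excess untagged CBFb-SMMHC; inhibitors lower the FRET ratio by blocking Runt binding to CBFb-SMMHC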
YIC counter: YIC intramolecular FRET probe signal interference, dose response, counter-screen for RanGTP-importin-beta inhibitor project, biochemical, fluorescence FRET; Purified YIC probe, intramolecular FRET ratio YFP/CFP; IC50, µM; actives 40% (n = 1,000); shares compounds with RanGTP-Impb inh;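 active means fitted half-maximal inhibitory concentration no more than tenfold above the top dose tested; inconclusive means flat fit with 30 to 70% activity, or poor fit; inactive means half-maximal concentration beyond tenfold above the top dose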
* = called active by the depositor; u = inconclusive; x = no result shown. Only some compounds are listed: those with a hit (about 2.1% of all), similar ones and a draw of the others.

SMILES | Runt-CBFb FRET | proKLK7 act | MEX-5 binding | RanGTP-Impb inh | Runt-SMMHC FRET | YIC counter
CN(C)C(=O)CCc1ccc2c3c([nH]c2c1)[C@]1(CCC2CCCC2)[C@@H](C(=O)N2CCOCC2)C[C@H](CC(=O)NCCC2=CCCCC2)C(=O)N1CC3 | x | 1 | x | x | x | x
Cc1cnc(=O)[nH]c1SCC(=O)c1ccc(F)cc1 | x | 0 | -1 | 16* | x | >50
C=CCN1C(C(=O)OC)CN(Cc2cn(Cc3ccc(Cl)cc3)nn2)CCS1(=O)=O (centres undefined) | x | 0 | x | x | x | x
O=C(Cc1ccccc1[N+](=O)[O-])N/N=C/c1cccnc1 | x | 0 | 2 | 4 | x | x
CC(C)CN(C(=O)CSc1nnc(-c2cccs2)n1C1CC1)C1CCS(=O)(=O)C1 (centres undefined) | x | 0 | x | x | x | x
Cn1cnnc1SCC(=O)c1cc2ccccc2oc1=O | 13 | -3 | -5 | 18* | 5 | >50
CCCCN1CC(N2CCCCC2)CS1(=O)=O (centres undefined) | x | 0 | x | x | x | x
Cc1cc2oc(C(=O)NCc3ccccc3)cc(=O)c2cc1C | x | 0 | 0 | -3 | x | x
Cc1ccc(C)c(Nc2cc(C)nc3ccccc23)c1 | x | 0 | -5 | 8 | x | x
Cc1cccc(C(=O)Nc2sc(C)c(-c3ccccc3)c2C#N)c1 | 3 | 0 | 5 | 39* | 4 | >50
COC(=O)c1cc(C(=O)OCC(=O)NC(=O)NCc2ccccc2)cc([N+](=O)[O-])c1 | x | 0 | x | x | x | x
CNc1oc(-c2ccccc2)nc1C#N | 0 | -14 | 1 | 0 | -2 | x
CCC(C)(C)NC(=O)C(c1ccc(OC)cc1)N(C(=O)CCC(=O)Nc1cc(C)on1)c1ccc2c(c1)OCCO2 (centres undefined) | x | 0 | 1 | 1 | x | x
OCCNc1c2ccccc2nc2ccccc12 | 109* | -3 | 3 | 40* | 116* | 4.9*
O=C(c1cc2c(=O)n3ccccc3nc2s1)N1CCN(c2cccc(Cl)c2)CC1 | x | -1 | -2 | 29* | x | >50
Cc1ccc(-c2nnn(CC(=O)N(c3ccccc3)C(C(=O)NCC3CCCO3)c3ccc(Cl)cc3)n2)cc1 (centres undefined) | -4 | 0 | 0 | 21* | 1 | >50
Cc1ccc(-c2ccc(/C=C(\C#N)C(N)=S)n2C)cc1 | 46 | 1 | x | 31* | -4 | >50
c1ccc2c(N3CCOCC3)nc(N3CCOCC3)nc2c1 | 2 | -4 | 3 | 2 | 2 | x
Cc1cnc(CNC(=O)c2csc([C@@H]3C[C@H](O)[C@@H](CO)O3)n2)cn1 | x | 0 | x | x | x | x
Cc1cccc(Oc2nc3ccccn3c(=O)c2/C=C(\C#N)C(=O)NC2CCS(=O)(=O)C2)c1 (centres undefined) | 4 | 11 | 1 | 27* | 81* | 48*
CC(C)NC(=O)NC(=O)COC(=O)c1ccccc1O | -2 | 8 | 3 | 16* | -1 | >50
CCOC(=O)/C(C#N)=C\c1ccc(N2CCN(C)CC2)cc1 | 14 | 0 | -1 | 21* | 44 | 16*
Cc1n[nH]c(C)c1Sc1ccccc1[N+](=O)[O-] | 0 | 1 | 1 | 6 | 0 | x
COc1cc(S(=O)(=O)NCCCN2CCOCC2)ccc1Cl | 1 | -1 | 0 | 17* | 3 | >50
O=C(COC(=O)c1ccc(Cl)cc1[N+](=O)[O-])NCc1ccco1 | x | 0 | x | x | x | x
SMILES | Runt-CBFb FRET | proKLK7 act | MEX-5 binding | RanGTP-Impb inh | Runt-SMMHC FRET | YIC counter
Cc1ccc(C(=O)Nc2nnc(SCC(=O)N3CCCc4ccccc43)s2)cc1 | 1 | 0 | 0 | 39* | 1 | >50
O=C(CC1SC(=NCC2CCCO2)NC1=O)Nc1cc([N+](=O)[O-])ccc1Cl (centres undefined) | 1 | -1 | 0 | -1 | 0 | x
Cc1ccccc1C(=O)NC1CCCCN(C)C1=O (centres undefined) | x | 1 | x | x | x | x
COc1ccc(N=Cc2cc(Cc3ccccc3Cl)cc([N+](=O)[O-])c2O)cc1OC | -6 | x | -2 | 16* | -15 | >50
O=[N+]([O-])c1cccc(C(=S)N2CCN(c3ccccc3F)CC2)c1 | 1 | -1 | 0 | -2 | -5 | x
CCCCCn1c(S(=O)(=O)O)nc2ccccc21 | -2 | 0 | 1 | 2 | 0 | x
Cc1cccn2c(=O)c(/C=C(\C#N)C(=O)NC3CCS(=O)(=O)C3)c(Oc3ccc(F)cc3)nc12 (centres undefined) | x | 2 | -1 | 37* | x | 18*
COc1ccc(N2C(=O)c3ccccc3NC2c2cccnc2)cc1 (centres undefined) | 0 | 0 | 0 | 16* | 3 | >50
COc1cc(OC)cc(C(=O)Nc2sc3c(c2C(N)=O)CCC3)c1 | x | -213 | -1 | 18* | x | >26
COc1ccccc1NC(=O)CSc1nnc(-c2ccc(NC(C)=O)cc2)n1C | -3 | 1 | 2 | 5 | -4 | x
CCc1nc2ccc(C(=O)Nc3ccc4c(c3)OCC(=O)N4)cn2c1N(C)Cc1nccn1C | x | 0 | x | x | x | x
COc1ccc(C2c3c(ncn(Cc4ccco4)c3=N)Oc3ccc4ccccc4c32)cc1 (centres undefined) | 1 | -1 | 0 | 71* | 0 | >50
COCCNc1nc(Oc2ccccc2)c2sccc2n1 | x | 0 | x | x | x | x
O=C(Cn1c(=O)c2cccn2c2cccnc21)NCCCN1CCN(c2ccc(F)cc2)CC1 | x | 0 | 0 | 32* | x | >50
Fc1ccc2[nH]c3c(N4CCc5ccccc5C4)ncnc3c2c1 | 0 | -1 | 1 | 9 | -2 | x
CCCN1CC(O)=C(C#N)C1=O | 0 | 0 | -2 | 24* | 1 | >50
Cc1ccc(C(=O)NNC2CC(=O)N(c3ccc4c(c3)OCCO4)C2=O)cc1 (centres undefined) | x | 0 | -1 | 18* | 4 | >50
CC1(C)NC(=O)N(CC(O)CN(c2ccccc2)S(=O)(=O)c2ccc([N+](=O)[O-])cc2)C1=O (centres undefined) | x | 0 | 1 | -8 | x | x
CC(C)Cc1ccc(CN2CCC(n3nccc3NC(=O)C3CCCC3)CC2)cc1 | x | 0 | 3 | 22* | x | >50
CC(=O)N1c2ccc(S(=O)(=O)N3CCC(C(=O)Nc4cccc(Cl)c4)CC3)cc2CC1C (centres undefined) | x | 0 | -12 | 25* | x | >50
